Rpn11 inh – blocks the human proteasome subunit Rpn11; human 26S proteasome, Ub4-pepOG fluorescence polarization; 20S core pre-blocked with epoxomicin; inhibition, % at 20 µM; 360,000 compounds, 0.59% hits; AID 588493;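 active means inhibition at 20 µM, scaled to each plate's controls, above about 33%, limit read from the data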
Target sequence (O00487 whole entry, looked up): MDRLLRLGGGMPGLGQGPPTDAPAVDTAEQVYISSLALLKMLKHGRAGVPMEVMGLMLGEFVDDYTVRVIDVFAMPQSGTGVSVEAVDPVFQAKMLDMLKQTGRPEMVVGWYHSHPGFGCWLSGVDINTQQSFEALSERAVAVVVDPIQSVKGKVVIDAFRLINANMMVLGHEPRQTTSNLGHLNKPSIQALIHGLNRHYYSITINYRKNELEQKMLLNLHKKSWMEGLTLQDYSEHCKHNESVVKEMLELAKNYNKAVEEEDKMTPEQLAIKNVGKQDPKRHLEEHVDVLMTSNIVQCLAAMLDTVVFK
ATG4B inhibitor – inhibitors of human ATG4B cysteine protease; Q9Y4P1; ATG4B cleavage of LC3-PLA2, NBD-HPC fluorescence, 1 h; inhibition, % at 8.33 µM; 340,000 compounds, 0.51% hits; in the data active means inhibition above about 40%
HNF4A DNA FP – change in binding of human HNF4 alpha to DNA. HNF4a-FITC DNA binding, fluorescence polarization, 1 h. activity change, % at 10 µM. 360,000 compounds, 0.3% hits. AID 1224865; in the data active means activity change above about 30%, passing the limit was not always enough
TPT1 inhibitor – C. albicans TPT1 enzyme inhibition | inhibition, % at 5 µM | recombinant caTPT1, FP RNA substrate dephosphorylation | AID 1962 | 300,000 compounds, 0.81% hits;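 active means inhibition above the mean of all tested compounds plus 3 SD, set per screening campaign, cut at about 24% in these data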
CSN inh – inhibitors of human CSN-mediated cullin deneddylation; Purified CSN, SCF-Nedd8-OG deneddylation, fluorescence polarization; Q92905; inhibition, % at 12.5 µM; AID 651999; 360,000 compounds, 0.38% hits;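 active means pattern-corrected inhibition above about 35%, with an unprinted fluorescence ratio check between 0.5 and 1.5, limit read from the data, passing the limit was not always enough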
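Material: purified human Csn5 enzyme expressed in HEK293T cells / Medium: Tris buffer pH 7.5, NaCl, DTT, Tween-20, trehalose, ovalbumin / Compound dosing: 12.5 µM single point / Schedule: 90 min incubation of compound, enzyme and substrate at room temperature / Signal: fluorescence polarization of the substrate / Control set: no-enzyme wells high, enzyme-with-substrate wells low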
SENP1 inh – inhibitors of human SENP1 SUMO protease catalytic domain | Q9P0U3 | recombinant SENP1 catalytic domain, CyPet-SUMO1-YPet FRET cleavage | inhibition, % at 10 µM | 360,000 compounds, 0.21% hits | AID 624204;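 active means inhibition at least 30% at 10 µM, raw YFP signal under a set limit, fluorescence ratio 0.5 to 1.5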
Target sequence (Q9P0U3 419-644 limits assumed): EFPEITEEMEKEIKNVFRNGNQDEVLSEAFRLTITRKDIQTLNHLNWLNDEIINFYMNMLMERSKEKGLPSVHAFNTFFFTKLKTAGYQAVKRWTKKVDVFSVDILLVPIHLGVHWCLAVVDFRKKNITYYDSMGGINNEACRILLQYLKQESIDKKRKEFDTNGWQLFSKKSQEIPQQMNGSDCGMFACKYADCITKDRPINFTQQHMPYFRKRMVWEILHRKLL
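Material – human SENP1 catalytic domain · Input – SENP1 enzyme, 20 pM final · Compound dosing – single concentration of 10 µM compound, 0.5% DMSO final · Timing – enzyme reaction for 50 min at room temperature, dark · Measured by – FRET fluorescence in CFP and YFP emission channels · Control set – no-enzyme wells low, DMSO-plus-enzyme wells high control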
caTPT1 confirm – TPT1 (C. albicans) inhibition, confirmation | AID 2149 | 2,400 compounds, 74% hits | recombinant caTPT1, fluorescence polarization, RNase T1 coupled | inhibition, % at 5 µM | shares compounds with TPT1 inhibitor;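 active means inhibition above the primary screen limit, the mean inhibition of all tested compounds plus 3 SD, cut at about 25% in these data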
RNase T1 inh – counter-screen for TPT1 inhibitors: inhibitors of Aspergillus oryzae RNase T1 | shares compounds with TPT1 inhibitor | RNase T1 cleavage, fluorescence polarization, 1536-well | inhibition, % at 5 µM | 2,400 compounds, 83% hits;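 active means inhibition above the solvent-only control well mean plus 3 SD, limit set per screening run, cut at about 23% in these data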;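 further: inhibitors block cleavage so intact labeled substrate keeps polarization high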
Target sequence (P00651 whole entry, looked up): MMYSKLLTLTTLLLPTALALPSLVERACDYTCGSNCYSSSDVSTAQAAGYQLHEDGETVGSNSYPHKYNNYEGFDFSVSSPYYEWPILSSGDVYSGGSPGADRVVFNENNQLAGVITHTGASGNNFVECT
Numbers stand for hits; 0 = inactive; - = not tested or not shown. Shown are actives, neighbours in structure and some others; about 2% of the full set was active somewhere.

SMILES	Rpn11 inh	ATG4B inhibitor	HNF4A DNA FP	TPT1 inhibitor	CSN inh	SENP1 inh	caTPT1 confirm	RNase T1 inh
COc1ccc(OCC(O)CN2CCN(c3ccc(Cl)cc3)CC2)cc1 (stereo not given)	0	0	0	0	0	0	-	-
N#Cc1c(C(F)(F)F)cc(-c2ccco2)nc1SCc1ccccn1	-	0	0	27	0	0	0	23
COc1cc([N+](=O)[O-])ccc1-c1ccc(/C=N/NC(N)=O)o1	-	0	86.7	51.2	43.4	0	58.3	67.9
COc1ccc(NC(=O)c2ccc3c(c2)S(=O)(=O)N=C2CCCCCN23)cc1S(N)(=O)=O	0	0	0	-	0	0	-	-
O=C(COC(=O)/C=C/c1ccccc1)NNC(=O)c1ccccc1F	0	0	0	-	0	0	-	-
CN(C)/C=C1\C(=O)ON=C1c1ccccc1	0	0	0	0	0	0	-	-
CCN(CC)c1ccc(C=C(c2nnnn2-c2ccc(C)cc2)c2nnnn2-c2ccc(C)cc2)cc1	-	0	0	77	0	0	73	85
CCC(CC)C1C(C#N)=C(N)SC(N)=C1C#N	0	0	0	38.5	0	0	0	0
Cc1cc(N2CCOCC2)ccc1/C=C1\SC(=O)N(C(C)C)C1=O	0	0	0	37.3	0	0	52.0	63.6
CC1(C)Oc2ccc3ccc(=O)oc3c2/C(=C/NNC(N)=O)C1=O	0	0	0	0	0	0	-	-
O=C(Nc1cccc(Br)c1)Oc1cccc2cccnc12	0	-	0	-	0	0	-	-
COc1ccc(O)c(C(=O)c2cc(SCC(=O)O)c3nc4sc5c(c4c(=O)n3c2)CCCC5)c1	0	0	0	0	0	0	-	-
CS(=O)(=O)N1CC2CCCN2c2cc(C(F)(F)F)ccc21 (stereo not given)	0	0	0	28	0	0	0	0
COCCN=c1scc(-c2ccco2)n1/N=C/c1ccc(O)c(O)c1O	0	0	0	51.9	0	0	60.0	70.5
COc1ccccc1N/C=C/c1onc(C)c1[N+](=O)[O-]	0	0	69	113	0	0	97	105
C/C(=N\Nc1ccc([N+](=O)[O-])cc1)c1ccc(C#N)cc1	0	0	0	0	0	0	-	-
O=C1CSC(=S)N1/N=C/c1cc(Br)c(O)c(Br)c1	-	61	0	82	0	0	75	84
CN1CCc2c(sc(N)c2C(=O)c2ccc(Cl)cc2)C1	-	0	40	32	0	0	37	48
O=C(CN1C(=O)C(=O)N(Cc2ccccc2)C1=O)Nc1cc(Cl)cc(Cl)c1	0	0	0	0	0	0	-	-
CC1N(C)c2cccc3cccc(c23)N1C	71	0	0	32	0	0	0	0
COc1ccccc1NC(=O)C1CCCN(S(=O)(=O)c2ccc3c(c2)CC(C)N3C(C)=O)C1 (stereo not given)	0	0	0	0	0	0	-	-
COc1ccc(OC)c(C2=C/C(=C/c3ccccn3)C(=O)O2)c1	-	0	0	80.2	0	0	84.5	89.8
CCOc1ccccc1C(=O)n1nc2nc(C)cc(C)c2c1N	0	0	0	44	0	0	0	0
Cc1ccc(C)c(OCC(=O)NNC(=O)c2ccc(NC(=O)C3CC3)cc2)c1	0	0	0	-	0	0	-	-
CCCCCCCC[n+]1cccc(C(=O)N(CC)CC)c1	0	0	0	0	0	0	-	-
SMILES	Rpn11 inh	ATG4B inhibitor	HNF4A DNA FP	TPT1 inhibitor	CSN inh	SENP1 inh	caTPT1 confirm	RNase T1 inh
CC[n+]1c(/C=C/C=C/N(C(C)=O)c2ccccc2)sc2ccccc21	-	0	0	64.3	0	0	68.2	73.9
C(=N\Nc1nc(N2CCOCC2)nc(N2CCOCC2)n1)/c1ccco1	-	-	-	0	-	-	-	-
CCCn1c(SCC(=O)N2CCN(CC)CC2)nc2c1c(=O)n(C)c(=O)n2C	0	0	0	0	0	0	-	-
O=C(O)C1CC(=O)N(CCc2ccc(F)cc2)C1 (stereo not given)	0	0	0	0	0	0	-	-
O=C(COC(=O)CCNS(=O)(=O)c1ccccc1)NC(=O)Cc1ccccc1	0	0	0	-	0	0	-	-
Cc1ccc(C(=O)Nc2cccc(-c3cnc4ccccc4n3)c2)cc1	0	0	0	0	0	0	-	-
CSc1cccc(NC(=O)NCc2cccc(CNC(=O)Nc3cccc(SC)c3)c2)c1	0	0	0	50.6	0	0	0	0
Cc1ccc(Cc2c(-c3cccc(Cl)c3)nc3ccc(C)cn23)cc1	0	-	0	-	0	0	-	-
Cn1cc(C(=O)N/N=C/c2c(O)ccc3ccccc23)ccc1=O	0	0	0	57	0	0	70	54
CCc1cccc(OCCCn2ccnc2)c1	0	0	0	36	0	0	0	0
CSc1ncnc2c1ncn2CCCNCc1ccc2c(c1)OCO2	0	-	0	-	0	0	-	-
COc1ncnc2c1ncn2CCCNCc1ccc2c(c1)OCO2	0	-	0	-	0	0	-	-
Cc1ccccc1C(=O)N1CCC(C(=O)NC(C)c2ccc(-n3ccnc3)cc2)CC1 (stereo not given)	0	0	0	0	0	0	-	-
Cc1ccc(S(=O)(=O)c2cc(C#N)c(=O)[nH]c2N)cc1	0	0	0	33.1	0	0	0	29.2
N#CC1=C(N)Oc2cc(O)c(Cl)cc2C1c1ccccc1F (stereo not given)	0	0	0	72	0	0	0	26
COc1cc(/C=N/N2C(=O)CSC2=S)ccc1O	49	0	0	28	0	0	28	40
CSCc1nc2sc(C(=O)Nc3nc(C)cs3)c(C)c2c(=O)[nH]1	-	0	0	33	0	0	39	51
CC(=Nc1ccc(C)cc1)c1sc2ccccc2c1O	0	0	0	74	0	0	75	87
CCCOc1cc(C)c(S(=O)(=O)NCc2cccs2)cc1C	0	0	0	-	0	0	-	-
CCN1CCc2c(sc(NC(=S)NC(=O)c3ccco3)c2C(N)=O)C1	0	0	0	33	0	0	32	42
CCc1ccccc1N(CC(=O)NC(C)C)C(=O)CCC(=O)Nc1nccs1	0	0	0	0	0	0	-	-
O=C(N/N=C/c1c(O)n(-c2ccc(Cl)cn2)c(=O)c2ccccc12)c1ccncc1	-	0	72	130	0	0	154	143
Cn1nnnc1SCc1nc2scc(-c3ccccc3)c2c(=O)[nH]1	0	0	0	0	0	0	-	-

Assay outcomes from PubChem.
